Reference: ChEMBL document CHEMBL3091323, “Investigation of quinazolines as inhibitors of breast cancer resistance protein (ABCG2)” (Bioorg Med Chem, 2013)
Active and inactive are the calls of the source. The calls are words filed in the database; no cut-off is given here.

Tests used:
[1] = target: T1, Broad substrate specificity ATP-binding cassette transporter ABCG2 (Homo sapiens, UniProt Q9UNQ0); test: Inhibition of human BCRP expressed in MDCK2 cells assessed as pheophorbide A accumulation treated 30 mins before pheophorbide A addition measured up to 120 mins by flow cytometry; assay type: cell-based, MDCK-II
T1 sequence (Q9UNQ0 whole entry): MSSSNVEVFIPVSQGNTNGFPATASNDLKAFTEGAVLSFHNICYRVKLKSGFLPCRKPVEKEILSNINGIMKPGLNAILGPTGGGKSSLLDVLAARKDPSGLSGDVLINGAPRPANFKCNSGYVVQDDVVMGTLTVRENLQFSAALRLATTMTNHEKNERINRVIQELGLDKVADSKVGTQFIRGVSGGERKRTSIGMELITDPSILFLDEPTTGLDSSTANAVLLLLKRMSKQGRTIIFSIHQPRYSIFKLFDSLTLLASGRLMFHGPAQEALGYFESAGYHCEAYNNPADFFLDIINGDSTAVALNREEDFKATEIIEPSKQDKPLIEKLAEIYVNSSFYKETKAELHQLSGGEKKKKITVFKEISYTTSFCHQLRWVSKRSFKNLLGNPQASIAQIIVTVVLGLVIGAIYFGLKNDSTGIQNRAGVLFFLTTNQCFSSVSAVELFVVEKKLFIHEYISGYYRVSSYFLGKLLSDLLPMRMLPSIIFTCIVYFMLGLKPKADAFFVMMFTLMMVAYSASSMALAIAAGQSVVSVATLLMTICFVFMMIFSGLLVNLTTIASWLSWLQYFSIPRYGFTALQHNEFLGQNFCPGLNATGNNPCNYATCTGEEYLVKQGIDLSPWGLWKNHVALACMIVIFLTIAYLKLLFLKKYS

[2] = target: T1, Broad substrate specificity ATP-binding cassette transporter ABCG2; test: Inhibition of human BCRP expressed in MDCK2 cells assessed as Hoechst 33342 accumulation treated 30 mins before Hoechst 33342 addition measured up to 120 mins by fluorescence assay; assay type: cell-based, MDCK-II
[3] = tested on: MDCK-II; test: Increase of plasma membrane expression of BCRP expressing reporter gene GFP in BCRP-MDCK2 cells at 0.5 to 1.8 uM after 72 hrs by fluorescence assay; assay type: functional, cell-based; conditions: Canis lupus familiaris, in the assay text read “total expression” for “plasma membrane expression”
Method in brief: (§1)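 MDCK II cells transfected with human wild-type BCRP cDNA C-terminally fused to GFP. Seeded at 100,000 cells/well and treated 4 h later at final 0.5, 1.0 and 1.8 µM for 72 h at 37 °C. Surface BCRP measured by 5D3 antibody binding (FL2, 585 nm) and total BCRP by GFP (FL1, 520 nm) on a flow cytometer, gated on scatter. Geometric means normalized to untreated cells as 100%.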

[4] = Reduction of plasma membrane expression of BCRP expressing reporter gene GFP in BCRP-MDCK2 cells at 0.5 to 1.8 uM after 72 hrs by fluorescence assay relative to control; assay type: functional, cell-based; design: scale not given: the % may be the effect or the level left; conditions: Canis lupus familiaris, MDCK-II; method in brief: as §1
[5] = tested on: BCRP; test: Therapeutic index, ratio of GI50 for MDCK cells to IC50 for human BCRP expressed in MDCK2 cells; conditions: dog
[6] = Cytotoxicity against MDCK cells after 72 hrs by MTT assay; assay type: cell-based, Canis lupus familiaris; conditions: dog
Method in brief: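 MTT assay in MDCK BCRP and parental MDCK cells: 2500 cells/well, 6 h attachment at 37 °C, 5% CO₂, compounds up to 100 µM for 72 h. MTT (5 mg/ml solution) added for 1 h, then lysis in DMSO. Absorbance read at 544 nm with 710 nm background correction. Controls were 10% DMSO medium and PBS only. GI₅₀ derived.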

[7] = target: MRP1 (Homo sapiens, UniProt P33527); test: (§2) Inhibition of MRP1 in human 2008 cells assessed as Calcein AM accumulation at 10 uM treated 30 mins before Calcein AM addition measured up to 90 mins by fluorescence assay relative to control; assay type: cell-based; conditions: human, 2008 cells, probe Calcein AM
Chain of MRP1 (P33527 whole entry): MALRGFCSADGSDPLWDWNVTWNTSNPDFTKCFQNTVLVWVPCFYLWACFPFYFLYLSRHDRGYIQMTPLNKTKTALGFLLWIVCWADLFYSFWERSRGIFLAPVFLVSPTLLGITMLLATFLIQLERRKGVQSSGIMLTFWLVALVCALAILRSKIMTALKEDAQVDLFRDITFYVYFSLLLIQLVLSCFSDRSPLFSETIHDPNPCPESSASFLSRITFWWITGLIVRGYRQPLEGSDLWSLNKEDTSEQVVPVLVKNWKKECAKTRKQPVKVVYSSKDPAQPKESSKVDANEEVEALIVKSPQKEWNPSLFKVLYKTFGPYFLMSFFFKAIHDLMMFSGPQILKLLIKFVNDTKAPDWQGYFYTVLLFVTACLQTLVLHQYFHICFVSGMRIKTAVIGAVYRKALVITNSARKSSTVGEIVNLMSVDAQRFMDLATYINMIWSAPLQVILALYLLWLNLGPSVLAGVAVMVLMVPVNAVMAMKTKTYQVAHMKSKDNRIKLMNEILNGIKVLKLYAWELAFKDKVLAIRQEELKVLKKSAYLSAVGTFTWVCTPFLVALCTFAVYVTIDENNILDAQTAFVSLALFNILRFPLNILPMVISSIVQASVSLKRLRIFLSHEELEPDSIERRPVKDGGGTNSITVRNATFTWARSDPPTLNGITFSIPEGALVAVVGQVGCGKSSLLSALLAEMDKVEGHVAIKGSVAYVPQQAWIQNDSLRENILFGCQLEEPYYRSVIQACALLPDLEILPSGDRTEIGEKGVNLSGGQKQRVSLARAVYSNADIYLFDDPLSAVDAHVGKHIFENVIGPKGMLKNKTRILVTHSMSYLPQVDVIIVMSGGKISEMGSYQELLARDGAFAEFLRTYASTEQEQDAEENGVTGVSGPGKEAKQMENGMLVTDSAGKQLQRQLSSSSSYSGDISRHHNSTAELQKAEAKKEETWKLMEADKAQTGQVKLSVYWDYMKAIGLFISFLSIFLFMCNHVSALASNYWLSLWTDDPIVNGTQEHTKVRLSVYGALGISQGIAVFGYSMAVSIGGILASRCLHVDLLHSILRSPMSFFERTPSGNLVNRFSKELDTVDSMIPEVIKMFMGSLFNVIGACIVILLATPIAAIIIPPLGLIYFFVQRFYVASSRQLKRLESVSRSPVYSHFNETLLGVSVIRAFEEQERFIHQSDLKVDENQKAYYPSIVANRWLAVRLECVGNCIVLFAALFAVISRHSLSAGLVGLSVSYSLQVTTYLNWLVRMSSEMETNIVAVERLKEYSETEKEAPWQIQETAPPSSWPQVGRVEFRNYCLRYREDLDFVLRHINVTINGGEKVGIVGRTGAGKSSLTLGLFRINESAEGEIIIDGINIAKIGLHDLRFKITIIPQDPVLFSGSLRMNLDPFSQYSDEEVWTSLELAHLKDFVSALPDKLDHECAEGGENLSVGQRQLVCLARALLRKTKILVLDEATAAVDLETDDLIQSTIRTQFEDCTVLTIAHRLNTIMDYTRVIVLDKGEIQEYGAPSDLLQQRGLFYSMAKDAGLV

[8] = target: MDR1 (Homo sapiens, UniProt P08183); test: (§3) Inhibition of MDR1 in human doxorubicin-resistant A2780adr cells assessed as Calcein AM accumulation at 10 uM treated 30 mins before Calcein AM addition measured up to 90 mins by fluorescence assay relative to control; assay type: cell-based, A2780 ADR; conditions: doxorubicin-resistant A2780adr cells, probe Calcein AM
Chain of MDR1 (P08183 whole entry): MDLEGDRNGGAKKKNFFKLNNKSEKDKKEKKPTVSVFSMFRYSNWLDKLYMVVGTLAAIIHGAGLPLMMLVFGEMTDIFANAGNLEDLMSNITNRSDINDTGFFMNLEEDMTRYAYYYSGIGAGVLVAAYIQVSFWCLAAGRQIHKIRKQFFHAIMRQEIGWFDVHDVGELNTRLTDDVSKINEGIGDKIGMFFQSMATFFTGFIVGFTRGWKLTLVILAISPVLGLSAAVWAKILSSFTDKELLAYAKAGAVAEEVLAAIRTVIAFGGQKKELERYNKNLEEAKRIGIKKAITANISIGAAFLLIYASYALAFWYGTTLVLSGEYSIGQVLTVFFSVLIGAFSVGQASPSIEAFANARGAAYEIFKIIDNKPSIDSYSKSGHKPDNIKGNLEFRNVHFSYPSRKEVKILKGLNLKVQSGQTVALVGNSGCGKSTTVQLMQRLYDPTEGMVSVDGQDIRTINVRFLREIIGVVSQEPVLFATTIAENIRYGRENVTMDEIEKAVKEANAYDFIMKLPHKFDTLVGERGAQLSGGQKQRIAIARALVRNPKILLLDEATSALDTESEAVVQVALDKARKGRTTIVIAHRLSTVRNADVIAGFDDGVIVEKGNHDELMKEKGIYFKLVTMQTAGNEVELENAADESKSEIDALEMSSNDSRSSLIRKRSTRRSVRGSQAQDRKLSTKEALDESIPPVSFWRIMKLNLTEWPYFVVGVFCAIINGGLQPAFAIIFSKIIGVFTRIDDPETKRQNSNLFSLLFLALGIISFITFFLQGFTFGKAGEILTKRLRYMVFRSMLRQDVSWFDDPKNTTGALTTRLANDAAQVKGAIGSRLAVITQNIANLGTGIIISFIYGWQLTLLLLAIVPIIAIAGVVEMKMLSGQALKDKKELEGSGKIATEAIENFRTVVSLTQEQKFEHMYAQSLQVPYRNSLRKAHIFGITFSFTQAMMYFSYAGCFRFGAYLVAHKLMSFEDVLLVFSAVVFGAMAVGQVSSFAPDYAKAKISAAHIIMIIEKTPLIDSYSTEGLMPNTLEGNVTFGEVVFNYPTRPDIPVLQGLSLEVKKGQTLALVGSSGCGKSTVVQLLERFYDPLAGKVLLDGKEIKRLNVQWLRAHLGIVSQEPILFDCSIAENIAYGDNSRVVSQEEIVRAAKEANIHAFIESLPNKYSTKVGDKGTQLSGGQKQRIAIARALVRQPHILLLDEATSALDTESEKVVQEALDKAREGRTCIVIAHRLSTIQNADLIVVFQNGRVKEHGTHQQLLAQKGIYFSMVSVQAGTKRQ

[9] = target: T2, ATP-dependent translocase ABCB1 (Homo sapiens, UniProt P08183); test: Inhibition of MDR1 in human doxorubicin-resistant A2780adr cells assessed as Calcein AM accumulation treated 30 mins before Calcein AM addition measured up to 90 mins by fluorescence assay; assay type: cell-based, A2780 ADR
T2 sequence (P08183 whole entry): as above

[10] = target: T1, Broad substrate specificity ATP-binding cassette transporter ABCG2; test: Reversal of human BCRP-mediated multidrug resistant in MDCK2 cells assessed as increase of Hoechst 33342-induced cytotoxicity at 1 to 5 uM after 72 hrs by MTT assay; assay type: cell-based; conditions: mdck-ii
Method in brief: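 MDR reversal by MTT assay in MDCK BCRP cells with compounds at final 1 µM and 5 µM. Dose–response curves to Hoechst 33342 were compared with and without inhibitor and against sensitive MDCK cells. Conditions as for the MTT cytotoxicity assay: 2500 cells/well, 72 h, absorbance at 544/710 nm.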

[11] = target: Multidrug resistance-associated protein 1 (Homo sapiens, UniProt P33527); test: as §2; assay type: cell-based; conditions: human, 2008, 10 µM
Chain of Multidrug resistance-associated protein 1 (P33527 whole entry): as the sequence (P33527 whole entry) above

[12] = target: T2, ATP-dependent translocase ABCB1; test: as §3; assay type: cell-based, A2780 ADR; conditions: a2780 adr, 10 µM

| SMILES | IC50 [1] [nM] | IC50 [2] [nM] | inhibition at 90 min, 10 µM [7] [%] | inhibition at 90 min, 10 µM [8] [%] | other results |
| --- | --- | --- | --- | --- | --- |
| N#Cc1cccc(Nc2ncnc3ccccc23)c1 | 2030 | 1180 | – | – | – |
| COc1cc2ncnc(Nc3ccc([N+](=O)[O-])cc3)c2cc1OC | 2460 | 2920 | – | – | – |
| COc1cc2ncnc(Nc3cccc([N+](=O)[O-])c3)c2cc1OC | 910 | 810 | – | – | Activity [3]: inactive; Activity [4]: 60%; selectivity ratio [5]: 1.85; GI50 at 72 h [6]: 1500 nM |
| COc1ccc(Nc2ncnc3cc(OC)c(OC)cc23)cc1OC | 3790 | 7380 | – | – | – |
| COc1ccc(-c2nc(Nc3cccc(O)c3)c3ccccc3n2)cc1OC | 110 | 140 | > 50 | > 50 | selectivity ratio ([5]; mdck2): 33; GI50 at 72 h [6]: 4610 nM; IC50 [9]: 18200 nM |
| Brc1cccc(Nc2nc(-c3ccccc3)nc3ccccc23)c1 | – | – | – | – | IC50 [9]: 12400 nM |
| Oc1cccc(Nc2nc(-c3ccccc3)nc3ccccc23)c1 | – | 150 | – | – | Activity [10]: Active; selectivity ratio ([5]; mdck2): 340; GI50 at 72 h [6]: 51100 nM; inhibition (INH) [11]: Not Active; inhibition (INH) [12]: Not Active |
| COc1cc2ncnc(Nc3ccc(F)c(Cl)c3)c2cc1OCCCN1CCOCC1 [GEFITINIB] | – | – | – | – | Activity [3]: Active; Activity [4]: Active; GI50 at 72 h [6]: 1450 nM |
| COc1ccc(-c2nc(Nc3cccc(Br)c3)c3ccccc3n2)cc1OC | 400 | 290 | > 50 | > 50 | IC50 [9]: 11800 nM |
| COc1ccc(-c2nc(Nc3ccccc3[N+](=O)[O-])c3ccccc3n2)cc1OC | 1550 | 640 | > 50 | > 50 | – |
| COc1cc2nc(Nc3cccc(Br)c3)nc(Nc3cccc(Br)c3)c2cc1OC | 860 | 670 | – | – | – |
| COc1cc2nc(Nc3cccc(C(F)(F)F)c3)nc(Nc3cccc(C(F)(F)F)c3)c2cc1OC | 610 | 800 | – | – | – |
| COc1cc2nc(Nc3cccc(C#N)c3)nc(Nc3cccc(C#N)c3)c2cc1OC | 470 | 480 | – | – | – |
| COc1ccc(-c2nc(Nc3ccc(O)cc3)c3ccccc3n2)cc1OC | 680 | 470 | > 50 | > 50 | – |
| COc1ccc(-c2nc(Nc3ccccc3O)c3ccccc3n2)cc1OC | 290 | 260 | > 50 | > 50 | – |
| O=[N+]([O-])c1cccc(Nc2ncnc3ccccc23)c1 | 890 | 1130 | – | – | Activity [3]: Active; Activity [4]: inactive; selectivity ratio [5]: 16; GI50 at 72 h [6]: 18300 nM |

| SMILES | IC50 [1] [nM] | IC50 [2] [nM] | inhibition at 90 min, 10 µM [7] [%] | inhibition at 90 min, 10 µM [8] [%] | other results |
| --- | --- | --- | --- | --- | --- |
| COc1cc2ncnc(Nc3cccc(C(F)(F)F)c3)c2cc1OC | 1980 | 2400 | – | – | – |
| COc1ccc(-c2nc(Nc3cccc([N+](=O)[O-])c3)c3ccccc3n2)cc1OC | – | – | > 50 | > 50 | Activity [3]: Active; Activity [4]: 75%; GI50 at 72 h [6]: 20800 nM; IC50 [9]: 9560 nM |
| COc1cc2ncnc(Nc3ccccc3[N+](=O)[O-])c2cc1OC | 3970 | 3800 | – | – | – |
| COc1ccc(-c2nc(Nc3ccccc3)c3ccccc3n2)cc1OC | 4090 | 1990 | > 50 | > 50 | – |
| COc1ccc(Nc2nc(Nc3ccc(OC)c(OC)c3)c3cc(OC)c(OC)cc3n2)cc1OC | 1520 | 1740 | – | – | – |
| COc1cc2nc(Nc3cccc([N+](=O)[O-])c3)nc(Nc3cccc([N+](=O)[O-])c3)c2cc1OC | 320 | 330 | – | – | – |
| COc1ccc(-c2nc(Nc3cccc(C#N)c3)c3ccccc3n2)cc1OC | – | – | > 50 | > 50 | – |
| COc1ccc(Nc2ncnc3ccccc23)cc1OC | 3380 | 4790 | – | – | – |
| COc1ccc(Nc2nc(-c3ccc(OC)c(OC)c3)nc3ccccc23)cc1OC | 610 | 420 | > 50 | > 50 | IC50 [9]: 3490 nM |
| COc1ccc(-c2nc(Nc3cccc(C(F)(F)F)c3)c3ccccc3n2)cc1OC | 240 | 300 | > 50 | > 50 | – |
| COc1cc2ncnc(Nc3cccc(Br)c3)c2cc1OC | 2320 | 1730 | – | – | – |
| FC(F)(F)c1cccc(Nc2ncnc3ccccc23)c1 | 1550 | 940 | – | – | – |
| O=[N+]([O-])c1cccc(Nc2nc(-c3ccccc3)nc3ccccc23)c1 | – | – | – | – | Activity [3]: Active; Activity [4]: inactive; GI50 at 72 h [6]: 67800 nM; inhibition (INH) [11]: Not Active; inhibition (INH) [12]: Not Active |
| Brc1cccc(Nc2ncnc3ccccc23)c1 | 1480 | 1080 | – | – | – |
| COc1cc2ncnc(Nc3cccc(C#N)c3)c2cc1OC | 930 | 1060 | – | – | – |
